Key:
Assay type in all cases: functional, Mus musculus
P388 [1] = test: In vivo antitumor activity against murine lymphocytic leukemia P388 measured as lethal dose […]; set-up: unit: mg/kg
How it was run: (§1)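 Male CD2-F1 mice (20 ± 3 g) implanted ip with 1 × 10^6 viable P388 cells on day 0. Drug given ip as aqueous suspension or solution in 0.9% NaCl or 5% dextrose on days 1, 5 and 9, dosed per body weight in mg/kg. Several dose levels bracketing the LD20 were tested, six mice per dose. Deaths before the control median day of death were counted as drug toxicity.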

P388 [2] = test: In vivo antitumor activity against murine lymphocytic leukemia P388 measured as percent increase in life span; how it was run: as §1
P388 [3] = test: In vivo antitumor activity against murine lymphocytic leukemia P388 measured as optimal dose
How it was run: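 Male CD2-F1 mice (20 ± 3 g) implanted ip with 1 × 10^6 viable P388 cells on day 0. Compound given ip as aqueous suspension or solution in 0.9% NaCl or 5% dextrose on days 1, 5 and 9, dosed per mg/kg body weight. Several doses bracketing LD20 were tested, six mice per dose. %ILS was calculated from median day of death of treated versus control mice. Values are optimal from at least two experiments.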

SMILES | LD20 (P388 [1]) | ILS (P388 [2]) [%] | Optimal dose (P388 [3]) [mg/kg]
CC(=O)OCC(COC(C)=O)(COC(C)=O)NCc1ccc2ccc3cccc4ccc1c2c34 | 500 | 30 | 315
COCC(C)(CO)NCc1ccc2ccc3cccc4ccc1c2c34 (stereo not given) | 135 | 30 | 180
CCC(CO)(CO)NCc1ccc2ccc3cccc4ccc1c2c34.Cl | 340 | 140 | 303
CCOCC(CO)(CO)NCc1ccc2ccc3cccc4ccc1c2c34.Cl | 225 | 30 | 168
CC(C)(CO)NCc1ccc2ccc3cccc4ccc1c2c34.Cl | 450 | 45 | 250
CC(CO)NCc1ccc2ccc3cccc4ccc1c2c34.Cl (stereo not given) | 600 | 25 | 220
CC(CO)(CO)NCc1ccc2ccc3cccc4ccc1c2c34.Cl | 300 | 125 | 300
Cl.c1cc2ccc3ccc(CNCCCN4CCOCC4)c4ccc(c1)c2c34 | 150 | 20 | 150
CC(C)C(CO)NCc1ccc2ccc3cccc4ccc1c2c34.Cl (stereo not given) | 450 | 27 | 200
CCC(CO)NCc1ccc2ccc3cccc4ccc1c2c34.Cl (stereo not given) | 450 | 25 | 366
CC(C)C(CO)(CO)NCc1ccc2ccc3cccc4ccc1c2c34.Cl | 300 | 55 | 450
Cl.OCCNCc1ccc2ccc3cccc4ccc1c2c34 | 220 | 31 | 221
Cl.OCC(O)C(CO)NCc1ccc2ccc3cccc4ccc1c2c34 (stereo not given) | 140 | 25 | 125
Cl.OCC(CO)(CO)NCc1ccc2ccc3cccc4ccc1c2c34 | 215 | 90 | 198
CC(O)CNCc1ccc2ccc3cccc4ccc1c2c34.Cl (stereo not given) | 600 | 28 | 300

From ChEMBL document CHEMBL1124897, “(1-Pyrenylmethyl)amino alcohols, a new class of antitumor DNA intercalators. Discovery and initial amine side chain structure-activity studies” (1990)
